Screens as filed in PubChem BioAssay.
Only some compounds are listed: those with a hit (about 2.3% of all), similar ones and a draw of the others.
TRPC4 inh – inhibitors of mouse TRPC4 channel, primary screen, Fluo4 calcium, HEK293 TRPC4beta/mu-opioid cells | Short transient receptor potential channel 4 (Mus musculus), Q9QUQ5 | DAMGO-evoked Fluo4 calcium flux; stronger effect = lower value | B-score at 10 µM | 300,000 compounds, 0.39% hits | AID 2247, 2010;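 active means B-score over 3 SD under the library average, no early fluorescence shift, positive overall ratio signal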
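Material: HEK293 cells with stable TRPC4beta plus mu-opioid receptor expression; probe or stimulus: DAMGO in two steps, submaximal then maximal; technique: Fluo4 calcium fluorescence by kinetic imaging, 5 s 1 Hz baseline; measure: integrated fluorescence ratio relative to baseline, converted to per-well B score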
TRPC4 PAM – positive allosteric modulators of TRPC4, primary screen, cell-based, mouse TRPC4beta, HEK293 mu-opioid, Fluo-4 calcium; DAMGO EC20, Fluo-4 Ca2+ flux; stronger effect = higher value; B-score at 10 µM; 310,000 compounds, 0.42% hits; AID 2227, 2009;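 active means B-score of calcium response area above 5 SD of library B-scores, with initial fluorescence ratio within 5 SD of library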
TRPC6 inhibitor – mouse TRPC6 channel inhibitors, primary screen, cell-based, HEK293, membrane potential dye; Short transient receptor potential channel 6 (Mus musculus), Q61143; ACh-evoked depolarization; stronger effect = lower value; B-score at 10 µM; 310,000 compounds, 1.1% hits;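 active means B-score under library mean minus 3 SD, initial fluorescence not abnormally high, positive integrated signal ratio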;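 further: B-score derived from integrated fluorescence ratio over the kinetic read; more negative B-score means stronger inhibition of depolarization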
TRPC4 act – activators of mouse TRPC4 channel, primary screen, Fluo4 calcium, HEK293 TRPC4beta/mu-opioid cells. B-score at 10 µM. Short transient receptor potential channel 4 (Mus musculus), Q9QUQ5. 310,000 compounds, 0.49% hits. Fluo4 calcium fluorescence; stronger effect = higher value;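 active means B-score above 5 SD of library B-scores, and initial fluorescence ratio not above library mean plus 5 SD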;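 further: positive B-score marks a calcium rise read as TRPC4 activation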
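Material: TRPC4beta and mu-opioid receptor HEK293 stable cells | Incubation: 45 min room-temperature Fluo4 loading, 110 s read | Detection: Kinetic Fluo4 calcium fluorescence | Measure: Integrated baseline-normalised fluorescence ratio, converted to per-well B score | Benchmarks: Low control buffer alone, high control maximal DAMGO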
TRPC6 activator – mouse TRPC6 channel activators, primary screen, cell-based, HEK293, membrane potential dye; 310,000 compounds, 0.13% hits; HEK293-TRPC6 membrane potential dye fluorescence; stronger effect = higher value; B-score at 10 µM; Short transient receptor potential channel 6 (Mus musculus), Q61143; AID 2550, 2010;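 active means B-score of the integrated fluorescence ratio above library mean plus 3 SD, and starting fluorescence ratio within library mean plus 5 SD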;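 further: higher score means more depolarization so channel activation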
HEK293 TRPC6 ctr – parental HEK293 membrane potential modulation, confirmation, counter-screen for TRPC6 modulator project, cell-based; shares compounds with TRPC6 inhibitor; membrane potential dye fluorescence; membrane potential signal change, % at 10 µM; 2,400 compounds, 51% hits; AID 488924, 2010;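 active means membrane potential signal moves up or down beyond 5 SD from buffer-only wells, on both duplicate plates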
HEK293 MPD ctr 2 – second check of TRPC6 modulator effects in parental HEK293 cells; membrane potential dye fluorescence; after compound, maximal acetylcholine stimulation; 2,400 compounds, 14% hits; shares compounds with TRPC6 inhibitor; inhibition, % at 10 µM;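 active means membrane potential signal drops by more than 5 SD from the mean control signal, in both duplicate plates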
TRPC4 ctr mod – TRPC4 modulation by TRPC6 hit compounds, confirmation, selectivity assay for TRPC6 modulator project, cell-based, HEK293 TRPC4/mu-opioid, membrane potential dye, mouse. percent change from control (negative = decrease, positive = increase), % at 10 µM. shares compounds with TRPC6 inhibitor. membrane potential fluorescence. AID 488927, 2010. 2,400 compounds, 69% hits;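 active means membrane potential signal moved up or down beyond 5 SD of buffer control wells, in both duplicate plates, actives on both sides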
TRPC4/MOR inh 2 – mouse TRPC4 off-target activity of TRPC6 modulators, second screen; shares compounds with TRPC6 inhibitor; HEK293 TRPC4/mu-opioid, membrane potential dye fluorescence; stimulated with maximal-effect DAMGO; inhibition, % at 10 µM; 2,400 compounds, 55% hits;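 active means drop in membrane potential signal beyond 5 SD of the control wells in both duplicate plates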;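 further: TRPC4 counter screen for TRPC6 hits run under conditions tuned for TRPC6 not TRPC4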
TRPC6 inh conf – mouse TRPC6 channel inhibitors, confirmation, HEK293 cells, membrane potential dye, duplicate; AID 488960, 2010; ACh-evoked depolarization; shares compounds with TRPC6 inhibitor; 3,300 compounds, 43% hits; inhibition, % at 10 µM;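 active means fluorescence ratio falls more than 5 SD below the full-stimulation control mean, in both duplicate runs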;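 further: integrated fluorescence ratio of peak minus minimum over baseline after agonist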
TRPC6 act confirm – mouse TRPC6 channel activators, confirmation, HEK293 cells, membrane potential dye, duplicate; shares compounds with TRPC6 inhibitor; HEK293-TRPC6 membrane potential dye fluorescence, FDSS; activation, % at 10 µM; 2,800 compounds, 11% hits;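 active means ratio signal rise beyond 5 SD above unstimulated control wells' mean, seen in both duplicate runs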
A number is an active result; 0 = inactive; - = no result shown.

SMILES | TRPC4 inh | TRPC4 PAM | TRPC6 inhibitor | TRPC4 act | TRPC6 activator | HEK293 TRPC6 ctr | HEK293 MPD ctr 2 | TRPC4 ctr mod | TRPC4/MOR inh 2 | TRPC6 inh conf | TRPC6 act confirm
Cc1ccc(CNC(=O)c2cc3c(=O)n4ccccc4nc3n(CC3CCCO3)c2=N)cc1 (centres undefined) | 0 | 11 | -6.2 | 0 | 0 | 0 | 0 | -35.5% | 52.5% | 64.5% | 0
Cc1ccc(Cn2c(=N)n(CC(O)COc3ccccc3)c3ccccc32)cc1 (centres undefined) | 0 | 0 | -5.9 | 72 | 0 | 0 | 0 | 68% | 115% | 46% | -
Cc1ccc(CCNC(=O)c2cc(S(=O)(=O)N3CCCC3)cn2C)cc1 | 0 | 0 | 0 | 0 | 0 | - | - | - | - | - | -
CN(C)CCCN(C(=O)c1ccco1)c1nc2ccc(Cl)cc2s1 | 0 | 0 | -6.35 | 0 | 0 | -179.5% | 0 | -35.0% | 75.5% | 49.5% | 0
CN(C(=O)CSc1nnc(-c2cccnc2)n1-c1ccccc1F)C1CCS(=O)(=O)C1 (centres undefined) | 0 | 0 | 0 | 0 | 0 | - | - | - | - | - | -
CS(=O)(=O)c1ccc(Cl)c(NC(=O)COC(=O)c2cccc(S(=O)(=O)N3CCCCC3)c2)c1 | 0 | 0 | -5.69 | 0 | 0 | 0 | 0 | 0 | 0 | 0 | 0
CCN(CC)C(=O)c1sc2nc(-c3ccncc3)[nH]c(=O)c2c1C | 0 | 0 | 0 | 0 | 0 | - | - | - | - | - | -
Cc1cc(C)nc(/N=C(\N)Nc2ccc(F)c([N+](=O)[O-])c2)n1 | 0 | 0 | -6.4 | 0 | 0 | -185% | 0 | -25% | 32% | 0 | 0
O=S(=O)(O)c1ccc(N2N=C(c3ccccc3)CC2c2ccccc2)cc1 (centres undefined) | 0 | 0 | 0 | 0 | 0 | - | - | - | - | - | -
COc1cc(/C=C2/C(=O)N(c3ccc(Br)cc3)N=C2C)cc(OC)c1OC | 0 | 0 | -5.4 | 0 | 0 | 0 | 0 | 0 | 0 | 0 | 0
CN(C)CCN(C(=O)C1=COCCO1)c1nc2ccc(F)cc2s1 | 0 | 0 | -6.96 | 0 | 0 | -139.0% | 0 | -30.0% | 39.5% | 0 | 0
CCS(=O)(=O)N1Cc2ccccc2CC1C(=O)Nc1ccc(F)c(F)c1F (centres undefined) | 0 | 0 | 0 | 0 | 0 | - | - | - | - | - | -
